In ChEMBL document CHEMBL1143412, “RSV604, a novel inhibitor of respiratory syncytial virus replication” (Antimicrob Agents Chemother, 2007):
Active and inactive are the calls of the source. The rule behind the calls is not given here.

How the values were obtained:
[1] = test system: Respiratory syncytial virus; assay: Antiviral activity against plaque picked A-33903-resistant RSV RSS from passage 2 in human Hep2 cells by plaque reduction assay; assay type: functional, organism-based; conditions: HEp-2
Summary of the method: (§1)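 HEp-2 monolayers in six-well plates infected with 0.2 ml of 500 PFU/ml virus. After 2 h, overlaid with DMEM, 2% FBS, 0.6% agarose plus compound dilution series. Incubated 5 days, formaldehyde-fixed, plaques stained with methylene blue or immunostained and counted. Activity expressed as percent of plaques in untreated infected wells.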

[2] = test system: Respiratory syncytial virus; assay: Antiviral activity against RSV B isolates infected human Hep2 cells after 5 days by plaque reduction assay; assay type: functional, organism-based; conditions: HEp-2, 120 h; summary of the method: as §1
[3] = test system: Pneumonia virus of mice 15; assay: Antiviral activity against Pneumonia virus of mice 15 infected human Hep2 cells after 5 days by plaque reduction assay; assay type: functional, organism-based; conditions: murine pneumonia virus, HEp-2, 120 h; summary of the method: as §1
[4] = test system: Respiratory syncytial virus; assay: Antiviral activity against RSV RSS with N protein L139I mutation in human Hep2 cells after 5 days by plaque reduction assay; assay type: functional, organism-based; conditions: HEp-2, 120 h; summary of the method: as §1
[5] = test system: Respiratory syncytial virus; assay: Antiviral activity against recombinant RSV expressing GFP infected HAE cells assessed as lack of viral replication-dependent green fluorescence level at 10 uM by fluorescence microscopy; assay type: functional, organism-based
[6] = test system: Respiratory syncytial virus; assay: Drug resistance, ratio of EC50 for plaque picked A-33903-resistant RSV RSS from passage 2 to EC50 for DMSO-passaged wild type RSV RSS; assay type: functional
[7] = test system: Respiratory syncytial virus; assay: Antiviral activity against RSV RSS with N protein […] mutation in human Hep2 cells after 5 days by plaque reduction assay; assay type: functional, organism-based; conditions: HEp-2, 120 h; summary of the method: as §1
[8] = test system: Respiratory syncytial virus; assay: Antiviral activity against recombinant RSV expressing GFP infected HAE cells assessed as lack of viral replication-dependent green fluorescence level at 20 uM by fluorescence microscopy; assay type: functional, organism-based
[9] = test system: Respiratory syncytial virus; assay: Antiviral activity against RSV RSS M2 mutant infected human Hep2 cells after 5 days by plaque reduction assay; assay type: functional, organism-based; conditions: HEp-2, 120 h; summary of the method: as §1
Human respirovirus 1 = assay: Antiviral activity against Parainfluenza virus type 1 infected human Hep2 cells after 5 days by plaque reduction assay; assay type: functional, organism-based; conditions: Human respirovirus 1, HEp-2, 120 h; summary of the method: as §1
[10] = test system: Respiratory syncytial virus; assay: Drug resistance, ratio of EC50 for RSV RSS with N protein L139I mutation to EC50 for wild type RSV RSS; assay type: functional
Human respirovirus 3 = assay: Antiviral activity against Parainfluenza virus type 3 infected human Hep2 cells after 5 days by plaque reduction assay; assay type: functional, organism-based; conditions: Human respirovirus 3, HEp-2, 120 h; summary of the method: as §1
[11] = test system: Respiratory syncytial virus; assay: Antiviral activity against RSV RSS with N protein I129L plus L139I mutant mutation in human Hep2 cells after 5 days by plaque reduction assay; assay type: functional, organism-based; conditions: HEp-2, 120 h; summary of the method: as §1
[12] = test system: Respiratory syncytial virus; assay: Antiviral activity against RSV Long infected human Hep2 cells after 5 days by plaque reduction assay; assay type: functional, organism-based; conditions: HEp-2, 120 h; summary of the method: as §1
[13] = test system: Respiratory syncytial virus; assay: Antiviral activity against RSV RSS infected human Hep2 cells after 5 days by plaque reduction assay; assay type: functional, organism-based; conditions: HEp-2, 120 h; summary of the method: as §1
[14] = test system: Respiratory syncytial virus; assay: Drug resistance, ratio of EC50 for RSV RSS with N protein N105D mutation to EC50 for wild type RSV RSS; assay type: functional
[15] = test system: Respiratory syncytial virus; assay: Antiviral activity against RSV RSS with N protein N105D mutation in human Hep2 cells after 5 days by plaque reduction assay; assay type: functional, organism-based; conditions: HEp-2, 120 h; summary of the method: as §1
[16] = test system: Respiratory syncytial virus; assay: Antiviral activity against recombinant RSV expressing GFP infected HAE cells assessed as inhibition of viral replication at 20 uM by fluorescence microscopy; assay type: functional, organism-based
[17] = test system: Respiratory syncytial virus; assay: Antiviral activity against recombinant RSV expressing GFP infected HAE cells assessed as inhibition of viral replication at 10 uM by fluorescence microscopy; assay type: functional, organism-based
[18] = Toxicity in recombinant RSV expressing GFP infected HAE cells assessed as alteration of cilium beat frequency at 20 uM for 7 days; conditions: human, 168 h
Summary of the method: (§2)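 Differentiated human airway epithelial cultures exposed to 20 μM compound for 7 days. Scored for gross cytotoxicity, leakage of basolateral fluid to the apical surface, and cilium beat frequency.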

[19] = test system: Respiratory syncytial virus; assay: Antiviral activity against RSV B infected human Hep2 cells after 5 days by plaque reduction assay; assay type: functional, organism-based; conditions: HEp-2, 120 h; summary of the method: as §1
[20] = Cytotoxicity against RSV RSS infected human Hep2 cells after 6 days by XTT assay; assay type: cell-based, HEp-2
[21] = Cytotoxicity against recombinant RSV expressing GFP infected HAE cells at 20 uM for 7 days; assay type: cell-based; conditions: human, 168 h; summary of the method: as §2
[22] = test system: Respiratory syncytial virus; assay: Antiviral activity against RSV RSS infected human Hep2 cells assessed as reduction of viral antigen synthesis after 3 days by ELISA; assay type: functional, organism-based; conditions: HEp-2, 72 h
Summary of the method: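 HEp-2 cells seeded at 5 × 10³ per well in DMEM/10% FBS for 24 h, infected with RSV RSS at MOI about 0.02, serial compound dilutions for 3 days. Cells fixed and permeabilised in methanol-acetone, blocked in milk-Tween. Probed with mouse anti-RSV monoclonal then HRP anti-mouse. Developed with o-phenylenediamine/H2O2, absorbance […].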

[23] = test system: Respiratory syncytial virus; assay: Antiviral activity against recombinant RSV expressing GFP infected HAE cells assessed as inhibition of viral replication at 1 uM by fluorescence microscopy; assay type: functional, organism-based
[24] = test system: Respiratory syncytial virus; assay: Antiviral activity against RSV RSS infected human Hep2 cells assessed as inhibition of virus-induced cell death after 6 days by XTT assay; assay type: functional, organism-based; conditions: HEp-2, 144 h
Summary of the method: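 HEp-2 cells seeded at 4 × 10³ per well in DMEM with 10% FBS, infected next day with RSV RSS dosed to give about 80% cytopathic effect by day 6. Serial compound dilutions (top 10 μM, 0.5% DMSO) present throughout. Viability read by XTT reduction after 6 days. EC50 taken as 50% reduction in virus-induced cell death.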

Bovine orthopneumovirus = assay: Antiviral activity against bovine RSV snook infected human Hep2 cells after 5 days by plaque reduction assay; assay type: functional, organism-based, Bovine respiratory syncytial virus; conditions: HEp-2, 120 h; summary of the method: as §1
[25] = test system: Respiratory syncytial virus; assay: Antiviral activity against RSV infected human Hep2 cells assessed as reduction of plaque formation pretreated 2 hrs before viral infection; assay type: functional, organism-based; conditions: HEp-2
Summary of the method: (§3)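 Plaque reduction in HEp-2 cells with compound added either 2 h before infection or 6 h after. Duplicate wells per dilution. Percent plaque reduction calculated against compound-free infected wells. Four independent experiments.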

[26] = test system: Respiratory syncytial virus; assay: Drug resistance, ratio of EC50 for RSV RSS M2 mutant to EC50 for wild type RSV RSS; assay type: functional
Metapneumovirus = assay: Antiviral activity against human Metapneumovirus infected human Hep2 cells after 5 days by plaque reduction assay; assay type: functional, organism-based; conditions: HEp-2, 120 h; summary of the method: as §1
[27] = Toxicity in recombinant RSV expressing GFP infected HAE cells assessed as leakage of basolateral fluid to apical surface at 20 uM for 7 days; conditions: human, 168 h; summary of the method: as §2
[28] = test system: Respiratory syncytial virus; assay: Antiviral activity against plaque picked RSV604-resistant RSV RSS from passage 2 in human Hep2 cells by plaque reduction assay; assay type: functional, organism-based; conditions: HEp-2; summary of the method: as §1
[29] = test system: Respiratory syncytial virus; assay: Antiviral activity against RSV infected human Hep2 cells assessed as reduction of plaque formation treated 6 hrs after viral infection; assay type: functional, organism-based; conditions: HEp-2; summary of the method: as §3
[30] = test system: Respiratory syncytial virus; assay: Antiviral activity against 1.5 MOI RSV RSS infected human Hep2 cells assessed as inhibition of virus-induced cell death after 6 days by XTT assay; assay type: functional, organism-based; conditions: HEp-2, 144 h
[31] = test system: Respiratory syncytial virus; assay: Drug resistance, ratio of EC50 for plaque picked RSV604-resistant RSV RSS from passage 2 to EC50 for DMSO-passaged wild type RSV RSS; assay type: functional
[32] = test system: Respiratory syncytial virus; assay: Antiviral activity against 0.02 MOI RSV RSS infected human Hep2 cells assessed as inhibition of virus-induced cell death after 6 days by XTT assay; assay type: functional, organism-based; conditions: HEp-2, 144 h
[33] = test system: Respiratory syncytial virus; assay: Antiviral activity against RSV A isolates infected human Hep2 cells after 5 days by plaque reduction assay; assay type: functional, organism-based; conditions: HEp-2, 120 h; summary of the method: as §1
[34] = test system: Respiratory syncytial virus; assay: Antiviral activity against DMSO-passaged wild type RSV RSS infected human Hep2 cells by plaque reduction assay; assay type: functional, organism-based; conditions: HEp-2; summary of the method: as §1
[35] = test system: Respiratory syncytial virus; assay: Drug resistance, ratio of EC50 for RSV RSS with N protein I129L plus L139I mutant mutation to EC50 for wild type RSV RSS; assay type: functional
[36] = test system: Respiratory syncytial virus; assay: Antiviral activity against recombinant RSV expressing GFP infected HAE cells assessed as inhibition of viral replication at 2 uM by fluorescence microscopy; assay type: functional, organism-based
[37] = Therapeutic index, CC50 for human Hep2 cells to EC50 for RSV RSS; assay type: cell-based, HEp-2; conditions: read-out: Ratio CC50/EC50
Summary of the method: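 Ratio of CC50 from uninfected HEp-2 XTT control plates to EC50 from RSV RSS-infected XTT plates, both read after 6 days.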

[38] = test system: Respiratory syncytial virus; assay: Antiviral activity against RSV A2 infected human Hep2 cells after 5 days by plaque reduction assay; assay type: functional, organism-based; conditions: A2, HEp-2, 120 h; summary of the method: as §1
[39] = test system: Respiratory syncytial virus; assay: Antiviral activity against recombinant RSV expressing GFP infected HAE cells assessed as lack of viral replication-dependent green fluorescence level at 2 uM by fluorescence microscopy; assay type: functional, organism-based

SMILES: O=C(Nc1ccccc1F)N[C@H]1N=C(c2ccccc2)c2ccccc2NC1=O [RSV-604]
- EC50 [1]: 2.7 µM
- EC50 [2]: 0.8 µM
- EC50 [3]: > 50 µM
- EC50 [4]: 6.7 µM
- Activity [5]: Active
- fold change (FC) [6]: 3.9
- EC50 [7]: 6.03 µM
- Activity [8]: Active
- EC50 [9]: 1.14 µM
- EC50 (Human respirovirus 1): > 50 µM
- fold change (FC) [10]: 7
- EC50 (Human respirovirus 3): > 50 µM
- EC50 [11]: > 20 µM
- EC50 [12]: 0.8 µM
- EC50 [13]: 0.9 µM
- fold change (FC) [14]: 5
- EC50 [15]: 4.78 µM
- Activity [16]: Active
- Activity [17]: Active
- Activity [18]: Not Active
- EC50 [19]: 0.6 µM
- CC50 at 144 h [20]: > 50 µM
- Activity [21]: Not Active
- EC50 [22]: 1.7 µM
- Activity [23]: Active
- EC50 [24]: 0.86 µM
- EC50 (Bovine orthopneumovirus): 0.3 µM
- Activity [25]: Active
- fold change (FC) [26]: 1.2
- EC50 (Metapneumovirus): > 50 µM
- Activity [27]: Not Active
- EC50 [28]: 30.4 µM
- Activity [29]: Active
- EC50 [30]: 2.55 µM
- fold change (FC) [31]: 50.7
- EC50 [32]: 1.4 µM
- EC50 [33]: 0.8 µM
- EC50 [34]: 0.6 µM
- fold change (FC) [35]: >20
- Activity [36]: Active
- selectivity ratio [37]: > 58
- EC50 [38]: 0.5 µM
- Activity [39]: Active

SMILES: COc1cc([N+](=O)[O-])ccc1C(=O)N[C@H]1N=C(c2ccccc2)c2ccccc2NC1=O
- EC50 [1]: 1.3 µM
- fold change (FC) [6]: 3.3
- EC50 [12]: 0.57 µM
- EC50 [13]: 0.8 µM
- EC50 [19]: 0.23 µM
- CC50 at 144 h [20]: > 50 µM
- EC50 [22]: 0.5 µM
- EC50 [24]: 0.9 µM
- EC50 [34]: 0.4 µM
- selectivity ratio [37]: > 55

SMILES: COc1ccccc1C(=O)NC1N=C(c2ccccc2)c2ccccc2NC1=O (stereo not given)
- EC50 [12]: 1.2 µM
- EC50 [13]: 1.4 µM
- CC50 at 144 h [20]: > 50 µM
- EC50 [22]: 1.1 µM
- EC50 [24]: 3 µM
- selectivity ratio [37]: > 16
- EC50 [38]: 1.2 µM
